Source: PubChem BioAssay
core dimer inh = blocks dimerization of HCV core protein; AID 1899; TR-FRET GST/Flag-core106 dimerization, 1536-well; inhibition, % at 5 µM; 300,000 tested, 0.33% active;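 active means inhibition above the mean of all tested compounds plus 3 SD, set per screening campaign, cut at about 45% in these data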
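Assay system: tagged HCV core106 pair (GST and Flag); medium: KF-containing HEPES buffer, pH 7.45, DTT, CHAPS, BSA; also added: Eu donor and XL665 acceptor anti-tag antibodies; dosing: 5 µM single dose; timing: compound-protein-antibody incubation 4 h at 22.5 °C; signal: TR-FRET 671 and 617 nm emission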
TbMetRS inhib = blocks T. brucei methionyl-tRNA synthetase activity. 360,000 tested, 0.4% active. purified T. brucei MetRS, ATP depletion, Kinase-Glo luminescence. inhibition, % at 11.9 µM;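 active means inhibition above a per-plate cutoff of the control wells' mean inhibition plus 3 SD, cut at about 5.5% in these data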;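 further: 0% = DMSO wells median and 100% = median of wells with control inhibitor compound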
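Material: T. brucei methionyl-tRNA synthetase, purified; reagent: substrates ATP, L-methionine and bulk Escherichia coli tRNA; dosing: 11.9 µM single point; timing: 15 min plus 2 h at 25 °C; detection: luminescence of leftover ATP; evaluation: % inhibition; control set: DMSO-only wells as low control; replicates: singlicate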
Pemphigus Ab inh = blocks pemphigus antibody binding to human desmoglein-3; binding (percent of control), % at 10 µM; AID 588358; 310,000 tested, 0.48% active; DSG3-coupled beads, scFv-anti-DSG3-GFP binding, flow cytometry; active compounds read low; P32926;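 active means binding more than 3 SD below its plate's average and above zero; inconclusive means below that plate limit but binding exactly zero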;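 further: hits lower antibody fragment binding to DSG3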
Rce1 inhib = blocks yeast Ras-converting enzyme. calls only. Q03530. 290,000 tested, 0.27% active. yeast membranes, quenched prenylated peptide cleavage fluorescence. AID 2563;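 active means fall in fluorescence gain of 50% or more versus controls, with final raw signal at or below 3038400; inconclusive means same 50% fall but final raw signal above 3038400; inactive means fall in fluorescence gain under 50%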;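 further: plate controls were neutral control wells for no effect and wells lacking membranes for full effect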
Target sequence (Q03530 whole entry, looked up): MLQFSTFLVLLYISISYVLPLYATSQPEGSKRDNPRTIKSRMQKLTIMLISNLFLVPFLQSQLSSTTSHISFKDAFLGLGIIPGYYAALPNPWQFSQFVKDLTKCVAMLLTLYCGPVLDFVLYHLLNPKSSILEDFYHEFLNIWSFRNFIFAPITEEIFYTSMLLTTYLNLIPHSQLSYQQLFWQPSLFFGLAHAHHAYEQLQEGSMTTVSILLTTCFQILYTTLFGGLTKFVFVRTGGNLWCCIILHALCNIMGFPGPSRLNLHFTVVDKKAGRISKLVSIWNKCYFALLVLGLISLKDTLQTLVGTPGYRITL
NadD inh = NadD (S. aureus) enzyme inhibition; purified NadD enzyme, colorimetric absorbance read-out; inhibition, % at 20 µM; 360,000 tested, 0.78% active; in the data active means inhibition above about 26%
Starred values were filed as active, the others as inactive; i = inactive; ? = inconclusive; · = not tested or not shown; + = active, no number. A selection: hits, their analogues and other compounds. The true share with any hit is near 1.9%.

SMILES	core dimer inh	TbMetRS inhib	Pemphigus Ab inh	Rce1 inhib	NadD inh
CC(=O)N(CCC(c1ccccc1)c1ccco1)Cc1cccs1 (configuration not stated)	15	0	101	i	-1
O=C(COC(=O)c1ccc(NS(=O)(=O)c2cccs2)cc1)Nc1nc2c(F)c(F)c(F)cc2s1	·	0	97	·	50*
COc1ccccc1NS(=O)(=O)c1cccc(NC(=O)c2cc3ccccc3oc2=O)c1	20	0	78*	i	6
CN(C(=O)COC(=O)CSc1ccc([N+](=O)[O-])cc1)C1CCS(=O)(=O)C1 (configuration not stated)	-2	0	98	i	-2
N#CCC(=O)N/N=C/c1c2ccccc2cc2ccccc12	·	0	·	i	-3
NC(=O)C1CCN(C(=O)NC2CC(=O)N(c3ccc4c(c3)OCCO4)C2)CC1 (configuration not stated)	-2	0	100	i	-5
CC(C)(C)C1CCC(C(=O)Nc2ccccc2)CC1 (configuration not stated)	2	-1	66*	i	-1
CCn1c(N2CCN(S(=O)(=O)c3ccc(Cl)cc3)CC2)nc2ccccc21	4	0	-37*	i	-1
CC(C)OC(=O)CSc1nc2c(cc1C#N)CCCCC2	16	-1	87*	i	6
N#Cc1ccsc1NC(=O)COc1ccc(-c2nnco2)cc1	96*	-2	97	i	16
O=S(=O)(Nc1cccc(-c2ccc(N3CCCCCC3)nn2)c1)c1ccc(F)cc1	16	0	·	i	14
O=C1OC(c2ccccc2)=N/C1=C/c1cccc(OC(=O)c2cccs2)c1	23	-2	105	i	3
O=C1NN(c2ccc(F)c(Cl)c2)C(=O)/C1=C\c1cccc(OC(=O)c2cccs2)c1	18	0	104	i	30*
Cc1cc(C)c(S(=O)(=O)Nc2cc(SCC(=O)O)c(O)c3ccccc23)cc1C	-9	·	·	i	·
Cn1nc(C(C)(C)C)cc1C(=O)N1CCCCC1c1cc(C(=O)NCc2ccccc2)no1 (configuration not stated)	·	0	·	·	1
C=CCNC(=O)c1cc2c(=O)n3cc(C)ccc3nc2nc1NCC1CCCO1 (configuration not stated)	-3	·	·	+	·
CN(C)CCNc1nc2c(c(=O)[nH]c(=O)n2C)n1CCOc1ccccc1	-3	-2	81*	i	0
CN(c1ccccc1)S(=O)(=O)c1cccc(NC(=O)CN2CCCc3ccccc32)c1	6	0	125	i	0
O=C(Nc1ccc2c(c1)CCC2)c1ccccc1Br	3	0	99	+	3
CO/N=C(\c1nonc1N)N1CCN(c2ccc([N+](=O)[O-])cc2Cl)CC1	0	7.0*	99	i	-4
CNc1cc(C)c(C#N)c2nc3ccccc3n12	-9	-1	98	i	2
CC(Cc1cccs1)NC(=O)Nc1ccc([N+](=O)[O-])cc1 (configuration not stated)	5	0	105	+	-8
CCn1c2ccccc2c2cc(NC(=O)CSc3nnc(C4CC4)n3Cc3ccco3)ccc21	37	0	101	i	32*
CCOC(=O)Cn1c(=NC(=O)c2cccs2)sc2cc(C(=O)OC)ccc21	0	0	18*	i	-4
COC(=O)CCCC1=CC2=CC(=O)C(C)(O)C(=O)C2=CO1 (configuration not stated)	24	·	·	i	·
SMILES	core dimer inh	TbMetRS inhib	Pemphigus Ab inh	Rce1 inhib	NadD inh
Cc1ccc2c(cnn2C(=O)CCCC(=O)NCc2ccc(F)cc2)c1	9	0	104	i	-12
Cc1nc(N)sc1-c1csc(Nc2cc(N(C)C)ccc2Cl)n1	·	-1	96	·	42*
O=S(=O)(CC(CN1CCOCC1)N1CCOCC1)c1ccccc1 (configuration not stated)	-5	-1	99	+	0
CCOC(=O)c1nn(-c2ccccc2C)c2nc(-c3ccc(Cl)cc3)c(C#N)c(=O)n12	56*	-1	94	i	9
COc1ccc(OC)c(/C=c2\sc3nc(-c4cccs4)nn3c2=O)c1	4	0	97	i	5
Cc1cc(=O)n2c(ccc3ccccc32)c1C#N	0	1	104	i	0
CCOC(=O)c1sc2nc3c(SCC(=O)O)cc(C(=O)c4ccccc4O)cn3c(=O)c2c1C	-302	-1	100	i	27
CCOc1cccc2sc(N(CCN(CC)CC)C(=O)c3ccc(S(=O)(=O)N4CCCCC4)cc3)nc12	2	-1	85	i	4
Cc1ccc(-c2nn3c(C)nnc3s2)cc1NC(=O)C(C)C	-2	-1	82*	i	-4
CCN1CCN(c2cc(C)c3cc(NC(=O)CCC(=O)Nc4ccc(OC)c(OC)c4)ccc3n2)CC1	1	-1	109	i	-6
CN(Cc1nccn1C)C(=O)c1ccc(OC2CCN(CCc3ccccc3)CC2)cc1	6	0	111	i	-4
C=C(NC(=O)C(=C)NC(=O)c1csc(C2=NC3c4csc(n4)C4NC(=O)c5csc(n5)C([C@@](C)(O)C(C)O)NC(=O)C5CSC(=N5)/C(=C\C)NC(=O)C(C(C)O)NC(=O)c5csc(n5)[C@]3(CC2)NC(=O)C(C)NC(=O)C(=C)NC(=O)C(C)NC(=O)C(C(C)CC)NC2C=Cc3c(C(C)O)cc(nc3C2O)C(=O)OC4C)n1)C(N)=O (some centres not stated)	70*	·	·	·	·
COc1ccc(NC(=O)Nc2ccc3c(c2)C(=O)N([C@H](C)CO)C[C@H](C)[C@@H](CN(C)Cc2ccc(Cl)c(Cl)c2)OCCCC[C@@H](C)O3)cc1	·	-1	·	·	40*
COc1ccc2oc(C(=O)Nc3ccc(N4CCOCC4)cc3)c(C)c2c1	86*	0	91	i	13
Nc1nc(N2CCN(Cc3ccccc3)CC2)n[nH]1	-4	-1	79*	i	-2
Oc1ccc(-c2cn3cc(C(F)(F)F)ccc3n2)cc1	-15	-1	99	+	-8
Cc1ccnn1CCC(=O)N1CCCC(Nc2ccc(C(C)C)cc2)C1 (configuration not stated)	·	0	99	·	-2
CC[N+]1(CC)CC2=Cc3c(ccc4ccccc34)C(C)C2C1 (configuration not stated)	-8	1	107	i	-10
CCn1c(=O)c(C(=O)CN2CCN(S(=O)(=O)c3cc(C)ccc3C)CC2)c(N)n(Cc2ccccc2)c1=O	1	0	88*	i	8
COc1cccc(Sc2ccccc2/C=N/NC(N)=O)c1	4	0	38*	i	-1
Cc1ccc(-c2cc3nc(-c4ccccc4)cc(N4CCC5(CC4)OCCO5)n3n2)cc1	2	-1	109	i	21
CCCCn1c(NC(=O)c2ccco2)c(S(=O)(=O)c2ccc(C)cc2)c2nc3ccccc3nc21	·	3	96	i	24
COc1ccc(C2(c3ccc(OC)cc3)NC(=O)N(CC(=O)Nc3ccc(N4CCOCC4)cc3)C2=O)cc1	-2	-1	3.0*	i	7
CC(CC(=O)O)CC(=O)N1CCN(S(=O)(=O)c2cccs2)CC1 (configuration not stated)	-2	0	97	i	-2
CC(/C=N/NC(=O)c1cc(-c2ccccc2)nc2ccccc12)=C\c1ccco1	51*	0	100	i	24
